KCNQ1 inh: human KCNQ1 channel inhibition; P51787; 310,000 tested, 1.3% active; CHO-K1 KCNQ1, FluxOR thallium flux fluorescence; hits give high values; B-score at 10 µM;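 active = compounds whose thallium flux B-score, printed positive for inhibition, exceeds three library SD while starting fluorescence stays within three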;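 also: channel opened by potassium depolarization with thallium stimulus after 20 min compound exposure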
KCNK9 block: human KCNK9 channel inhibition; 310,000 tested, 1.2% active; HEK293 KCNK9, FluxOR thallium flux fluorescence; hits give low values; Q9NPC2; B-score at 10 µM;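 active = ratio B-score over 3 SD below the library mean, with starting fluorescence within 5 SD of its mean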;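 also: negative B-score means less thallium flux so channel inhibition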
KCNK3 inh: human KCNK3 channel inhibition, primary screen | O14649 | CHO-KCNK3 thallium flux, FluxOR fluorescence; hits give low values | B-score at 10 µM | 340,000 tested, 0.84% active | AID 602410;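 active = B-score under library mean minus 4 SD, starting fluorescence ratio at most library mean plus 5 SD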;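 also: more negative B-score means stronger inhibition of thallium flux through KCNK3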
hERG protect: compounds protecting human hERG from proarrhythmic drug block. Q12809. CHO-hERG, FluxOR thallium flux, dofetilide IC70 present. activation (rescue from dofetilide block), less the hit threshold, % at 10 µM. 310,000 tested, 0.51% active;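 active = activation above the mean of controls blocked by dofetilide plus 5 SD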;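 also: thallium influx through hERG after potassium depolarization seen as dye fluorescence rise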
KCNQ1 act: human KCNQ1 channel potentiation or activation; CHO-K1 KCNQ1, thallium flux FluxOR fluorescence; hits give high values; B-score at 10 µM; 310,000 tested, 0.35% active;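 active = fluorescence ratio B-score, a plate-corrected score, at least three library SD, with initial intensity B-score within 5 SD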
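assay system = KCNQ1-transfected CHO-K1 cells | medium = assay buffer with matched DMSO | probe or stimulus = depolarizing K+/Tl+ stimulus, K2SO4 and Tl2SO4 each 12.5 mM in 5x stock | dosing = single dose | incubation = dye 90 min, compound 20 min, room temperature | detection = kinetic FluxOR fluorescence, 10 s baseline plus 110 s post-stimulus | evaluation = ratio B score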
KCNQ1 inh valid: confirmation of human KCNQ1 potassium channel inhibitors. shares compounds with KCNQ1 inh. KCNQ1 cell line, FluxOR thallium flux fluorescence. inhibition, % at 10 µM. 1,600 tested, 93% active. AID 588353;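 active = primary screen active, with duplicate mean exceeding buffer control mean plus 3 SD of buffer wells, cut at about 28% in these data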;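 also: 0% = buffer control ratio and 100% = XE991 inhibitor control ratio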
CHO Tl flux: activity in parental CHO cells lacking KCNQ1; fluorescence ratio (Tl flux) at 10 µM; AID 588366; shares compounds with KCNQ1 inh; 1,600 tested, 21% active; parental CHO-K1, FluxOR thallium flux fluorescence ratio; hits give low values; zero means no signal rise above baseline;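 active = mean of duplicate thallium-flux fluorescence ratios in parental host cells more than 5 SD below the buffer control mean, cut at about 0.38 in these data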;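 also: ratio is peak minus minimum fluorescence divided by baseline fluorescence; actives read low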
KCNQ1 ephys val: confirmation of human KCNQ1 potassium channel inhibitors by electrophysiology | 490 tested, 20% active | KCNQ1-CHO cells, automated patch clamp current | shares compounds with KCNQ1 inh | calls only at 10 µM;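 active = KCNQ1 current drop exceeding 3 SD of negative control wells, seen in both duplicate runs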;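 also: steady state current during a 2 s step from -80 to +40 mV; negative values mean current inhibition and positive values mean potentiation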
KCNQ2 spec: KCNQ1 inhibitor that also blocks rat KCNQ2 channel; shares compounds with KCNQ1 inh; KCNQ2 cells, FluxOR thallium flux fluorescence; inhibition, % at 10 µM; 1,600 tested, 71% active; AID 651746;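 active = mean percent inhibition of the KCNQ2 thallium signal more than 5 SD above the buffer-only control wells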;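 also: KCNQ2 expressed in CHO cells; 0% = buffer control wells and 100% = XE-991 inhibitor control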
Target sequence (O88943 whole entry, looked up): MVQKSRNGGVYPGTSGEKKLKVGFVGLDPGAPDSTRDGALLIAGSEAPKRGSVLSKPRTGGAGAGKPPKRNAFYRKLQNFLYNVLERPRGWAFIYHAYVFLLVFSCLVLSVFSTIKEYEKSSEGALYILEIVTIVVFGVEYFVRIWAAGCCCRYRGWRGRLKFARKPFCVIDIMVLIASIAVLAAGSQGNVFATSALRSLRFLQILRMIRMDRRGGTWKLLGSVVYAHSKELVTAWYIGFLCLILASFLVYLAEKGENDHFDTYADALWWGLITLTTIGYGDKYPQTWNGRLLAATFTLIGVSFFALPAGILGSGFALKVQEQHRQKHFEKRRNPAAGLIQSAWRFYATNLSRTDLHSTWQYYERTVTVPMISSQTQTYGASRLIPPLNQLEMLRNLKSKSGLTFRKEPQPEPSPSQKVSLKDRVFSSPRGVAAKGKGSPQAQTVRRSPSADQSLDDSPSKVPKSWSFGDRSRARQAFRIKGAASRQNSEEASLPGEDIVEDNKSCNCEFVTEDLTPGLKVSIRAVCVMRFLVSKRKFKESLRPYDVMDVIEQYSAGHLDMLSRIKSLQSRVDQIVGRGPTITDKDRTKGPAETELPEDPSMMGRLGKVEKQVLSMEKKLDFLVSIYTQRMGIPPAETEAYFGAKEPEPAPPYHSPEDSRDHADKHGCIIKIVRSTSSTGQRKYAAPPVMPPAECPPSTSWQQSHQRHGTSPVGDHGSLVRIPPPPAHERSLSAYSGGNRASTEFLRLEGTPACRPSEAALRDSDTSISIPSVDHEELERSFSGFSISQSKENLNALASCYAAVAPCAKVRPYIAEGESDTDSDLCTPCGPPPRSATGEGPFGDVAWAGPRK
KCNQ1-KCNE1 inh: KCNQ1 inhibitor that also blocks human KCNQ1/KCNE1 channel; shares compounds with KCNQ1 inh; KCNQ1/KCNE1 cells, FluxOR thallium flux fluorescence; inhibition, % at 10 µM; 1,600 tested, 77% active; AID 652147;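 active = mean percent inhibition of duplicate wells above the buffer-only control mean plus 3 SD of those controls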;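 also: 0% = buffer only wells and 100% = XE-991 inhibitor control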
The depositor's hits bear a star; i = inactive; nt = no result shown; + = active, no number. A selection: hits, their analogues and other compounds. The true share with any hit is near 3.1%.

SMILES | KCNQ1 inh | KCNK9 block | KCNK3 inh | hERG protect | KCNQ1 act | KCNQ1 inh valid | CHO Tl flux | KCNQ2 spec | KCNQ1-KCNE1 inh | others
O=c1[nH]cc(N=Cc2cc([N+](=O)[O-])ccc2O)c(=O)[nH]1 | i | i | nt | -14 | i | nt | nt | nt | nt
c1cc2c3c(cccc3c1)NC1(CCCCCC1)N2 | i | i | i | -3 | i | nt | nt | nt | nt
Cn1c(=O)n(CC(=O)NCC2CCCO2)c(=O)c2c3c(sc21)COC(C)(C)C3 (centres undefined) | i | i | i | -2 | i | nt | nt | nt | nt
CCCCOc1ccc(C(=O)NCC(=O)N2CCN(C(=O)c3ccco3)CC2)cc1 | i | i | i | -13 | i | nt | nt | nt | nt
c1ccc(-c2cn3nc4c(nc3n2)CCCC4)cc1 | 8* | i | i | -17 | i | 40* | 0.4 | 76%* | 76%*
Cc1ccc(NC(=O)C2COc3ccccc3O2)cc1S(=O)(=O)N1CCCCC1 (centres undefined) | nt | nt | i | nt | nt | nt | nt | nt | nt
O=C1CCC(C(=O)Nc2cc(C(F)(F)F)ccc2-n2cncn2)=NN1 | i | i | i | -5 | i | nt | nt | nt | nt
S=C(NCCSCc1ccc(Cl)cc1Cl)Nc1ccccc1 | 6* | i | i | -10 | i | 48* | 0.41 | 111%* | 36%*
Cn1c(=O)c2[nH]c(-c3ccccc3)c(O)c2n(C)c1=O | 7* | i | i | -11 | i | 45* | 0.39 | i | 91%*
Brc1ccc(-c2cn3nc4c(nc3n2)CCCC4)cc1 | i | i | i | -9 | i | nt | nt | nt | nt
O=C(Nc1cc(Cl)ccc1N1CCOCC1)c1ccc2c(c1)OCCO2 | 12* | i | i | -6 | i | 68* | 0.46 | 83%* | 52%*
CC1C(=O)N2CCCc3cc(NC(=O)C(=O)NCCc4c[nH]c5ccccc45)cc1c32 (centres undefined) | 10* | i | i | -22 | i | 26* | 0.44 | 87%* | 57%*
CCOc1nc(Nc2ccc(OC)cc2OC)nc(OCC)n1 | i | i | i | -10 | i | nt | nt | nt | nt
Cc1cc(C)n2nc(-c3ccco3)nc2n1 | i | i | i | -11 | i | nt | nt | nt | nt
CC(C)c1ccc(C2(C)NC(=O)N(CC(=O)NCC3COc4ccccc4O3)C2=O)cc1 (centres undefined) | nt | nt | i | nt | nt | nt | nt | nt | nt
CCOC(=O)C1CCN(c2c(C(=O)c3ccccc3)cnc3ccc(Cl)cc23)CC1 | 6* | i | i | -11 | i | 154* | 0.41 | 134%* | 92%* | KCNQ1 ephys val=i
Cc1[nH]n(-c2ncc(-c3ccccc3)s2)c(=O)c1C(c1ccc(Cl)cc1)C(C#N)C#N (centres undefined) | 7* | i | i | -15 | i | 45* | 0.42 | i | 69%*
CNC[C@H]1Oc2ccc(NC(=O)C3CCCCC3)cc2CC(=O)N([C@H](C)CO)C[C@@H]1C | nt | nt | i | nt | nt | nt | nt | nt | nt
COc1ccc(Nc2nc(N3CCCCC3)nc3ccccc23)c(OC)c1 | 12* | i | i | -17 | i | 98* | 0.43 | 90%* | 94%* | KCNQ1 ephys val=i
COc1ccccc1CNC(=O)COC(=O)c1ncc(Cl)c(Cl)c1Cl | i | i | i | -10 | i | nt | nt | nt | nt
CCCOc1ccc(Br)cc1CSC(=N)N | 9* | i | i | -16 | i | 100* | 0.46 | 78%* | 46%* | KCNQ1 ephys val=+
O=C1c2ccsc2SCCN1Cc1c(Cl)cccc1Cl | 8* | i | i | -12 | i | 69* | 0.42 | 79%* | 86%*
CCCCCCCCOC(=O)c1nc(Cl)c(Cl)c(N)c1Cl | 7* | i | i | -9 | i | 101* | 0.46 | 65%* | 126%* | KCNQ1 ephys val=i
COc1cc(C)ccc1OCc1cc(C(=O)NCCN2CCOCC2)no1 | i | i | i | -13 | i | nt | nt | nt | nt
S=C(NCCSCc1ccc(Cl)c(Cl)c1)Nc1ccccc1 | 11* | i | i | -7 | i | 76* | 0.39 | 80%* | 65%*
SMILES | KCNQ1 inh | KCNK9 block | KCNK3 inh | hERG protect | KCNQ1 act | KCNQ1 inh valid | CHO Tl flux | KCNQ2 spec | KCNQ1-KCNE1 inh | others
COc1ccc(-c2nc(-c3ccc(NC(=O)c4ccncc4)cc3)no2)cc1OC | 12* | i | i | -10 | i | 0 | 0.48 | 71%* | i
Cc1cc(NC2CCCCC2)nc(NCc2ccccc2)n1 | 14* | i | i | -36 | i | 182* | 0.32* | 120%* | 168%*
COC(=O)CSC1=NS(=O)(=O)c2ccccc21 | 8* | i | i | -31 | i | 100* | 0.38* | 98%* | 141%*
Cc1ccc(CN2CCN(/N=C/c3cc(Br)ccc3F)CC2)cc1 | i | i | i | -2 | i | nt | nt | nt | nt
O=C(CCS(=O)(=O)Cc1ccccc1F)NCCc1ccc(Cl)cc1 | i | i | i | -2 | i | nt | nt | nt | nt
CCOC(=O)c1ccc(NC(=S)NCCc2ccccc2F)cc1 | 8* | i | i | -17 | i | 84* | 0.45 | 77%* | 50%*
O=C(NCCC1=CCCCC1)c1ccc(Cl)c(S(=O)(=O)N2CCOCC2)c1 | i | i | i | -10 | i | nt | nt | nt | nt
Cc1cccc2[nH]c3c(N4CC=C(c5ccc(F)cc5)CC4)ncnc3c12 | 14* | i | i | -14 | i | 162* | 0.33* | 134%* | +
O=C(COc1ccccc1[N+](=O)[O-])N1CCN(c2ccccn2)CC1 | i | i | i | -15 | i | nt | nt | nt | nt
c1ccc2c(N3CCCCC3)nc(N3CCCC3)nc2c1 | 9* | i | i | -21 | i | 36* | 0.51 | i | i
CCN(CC)CCN(C(=O)c1ccc2c(c1)OCCO2)c1nc2cc3c(cc2s1)OCO3 | 7* | i | i | -14 | i | 50* | 0.47 | 81%* | 84%*
Cc1ccc(S(=O)(=O)N2CCCCC2)cc1NC(=O)Cn1ncc(Cl)c(Cl)c1=O | nt | nt | i | nt | nt | nt | nt | nt | nt
O=C(Nc1cccc(-c2cn3cccnc3n2)c1)c1cccs1 | i | i | i | -8 | i | nt | nt | nt | nt
CCS(=O)(=O)c1ncc(Cl)c(C(=O)Nc2ccccc2OC)n1 | 11* | i | i | -10 | i | 73* | 0.38 | 63%* | 66%*
O=C(Nc1ccc(CN2CCOCC2)cc1)c1ccc(-c2cc(Cl)ccc2Cl)o1 | i | i | i | -24 | i | nt | nt | nt | nt

High-throughput results deposited in PubChem by Johns Hopkins Ion Channel Center.
